Data as given in ChEMBL document CHEMBL1944524, “Synthesis and structure-activity relationship of 5-pyridazin-3-one phenoxypiperidines as potent, selective histamine H(3) receptor inverse agonists” (Bioorg Med Chem Lett, 2012).

Assays:
[1] = Half life in rat at 1 mg/kg, iv; type: ADME, organism-based; set-up: dose 1 mg/kg, route intravenous; settings: in vivo
Outline: (§1)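 Rat PK study, dosed 1 mg/kg iv plus 10 or 5 mg/kg po. iv vehicle 3% DMSO, 30% solutol, 67% phosphate buffered saline; oral vehicle 50% Tween 80, 40% propylene carbonate, 10% propylene glycol.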

[2] = Volume of distribution in rat at 1 mg/kg, iv; type: ADME, organism-based; set-up: dose 1 mg/kg, route intravenous; settings: in vivo; outline: as §1
[3] = Clearance in rat at 1 mg/kg, iv; type: ADME, organism-based; set-up: dose 1 mg/kg, route intravenous; settings: in vivo; outline: as §1
[4] = Ratio of drug level in brain to plasma in rat at 10 mg/kg, ip after 6 hrs; type: ADME, organism-based; set-up: dose 10 mg/kg, route intraperitoneal; settings: read-out: BPR
Outline: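 Brain and plasma levels measured in rat 6 h after a 10 mg/kg ip dose; value is brain/plasma ratio.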

Histamine H3 receptor [5] = target: Histamine H3 receptor (Rattus norvegicus, UniProt Q9QYN8); experiment: Displacement of [3H]N-alpha-methylhistamine from rat histamine H3 receptor expressed in CHO cells; type: cell-based
Sequence of Histamine H3 receptor (Rattus norvegicus, UniProt Q9QYN8) (Q9QYN8 whole entry): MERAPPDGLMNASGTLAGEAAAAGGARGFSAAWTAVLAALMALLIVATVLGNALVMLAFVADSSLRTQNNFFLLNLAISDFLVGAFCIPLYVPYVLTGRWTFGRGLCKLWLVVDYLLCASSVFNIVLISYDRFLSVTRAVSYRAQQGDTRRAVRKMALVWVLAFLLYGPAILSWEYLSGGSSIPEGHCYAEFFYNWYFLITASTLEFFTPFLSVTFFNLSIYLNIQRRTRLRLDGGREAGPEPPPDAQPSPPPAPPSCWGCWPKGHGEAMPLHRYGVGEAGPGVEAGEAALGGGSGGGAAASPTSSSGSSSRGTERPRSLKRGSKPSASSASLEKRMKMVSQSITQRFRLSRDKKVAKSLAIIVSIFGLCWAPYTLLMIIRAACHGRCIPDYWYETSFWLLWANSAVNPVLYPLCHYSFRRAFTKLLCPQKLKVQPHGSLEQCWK

[6] = Cmax in rat at 5 mg/kg, po; type: ADME, organism-based; set-up: dose 5 mg/kg, route oral; settings: in vivo; outline: as §1
[7] = Tmax in rat at 5 mg/kg, po; type: ADME, organism-based; set-up: dose 5 mg/kg, route oral; settings: in vivo; outline: as §1
[8] = Oral bioavailability in rat at 5 mg/kg; type: ADME, organism-based; settings: in vivo; outline: as §1
[9] = AUC in rat at 5 mg/kg, po; type: ADME, organism-based; set-up: dose 5 mg/kg, route oral; settings: plasma; outline: as §1
Histamine H3 receptor [10] = target: Histamine H3 receptor (Homo sapiens, UniProt Q9Y5N1); experiment: Displacement of [3H]N-alpha-methylhistamine from human histamine H3 receptor expressed in CHO cells; type: cell-based
Sequence of Histamine H3 receptor (Homo sapiens, UniProt Q9Y5N1) (Q9Y5N1 whole entry): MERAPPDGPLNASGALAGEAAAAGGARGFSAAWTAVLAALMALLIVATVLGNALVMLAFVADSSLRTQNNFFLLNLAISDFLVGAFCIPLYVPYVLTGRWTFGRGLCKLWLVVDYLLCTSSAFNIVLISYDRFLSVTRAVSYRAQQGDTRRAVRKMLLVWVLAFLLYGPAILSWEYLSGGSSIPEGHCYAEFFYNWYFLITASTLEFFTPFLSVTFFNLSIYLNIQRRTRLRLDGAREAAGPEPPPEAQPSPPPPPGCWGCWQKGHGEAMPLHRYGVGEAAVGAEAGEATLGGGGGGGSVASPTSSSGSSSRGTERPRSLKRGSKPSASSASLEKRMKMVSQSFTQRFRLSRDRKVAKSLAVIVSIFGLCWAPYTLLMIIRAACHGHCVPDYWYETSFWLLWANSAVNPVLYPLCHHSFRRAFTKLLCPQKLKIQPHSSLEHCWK

[11] = target: Voltage-gated inwardly rectifying potassium channel KCNH2 (Homo sapiens, UniProt Q12809); experiment: Inhibition of human ERG by patch clamp assay
Sequence of Voltage-gated inwardly rectifying potassium channel KCNH2 (Q12809 whole entry): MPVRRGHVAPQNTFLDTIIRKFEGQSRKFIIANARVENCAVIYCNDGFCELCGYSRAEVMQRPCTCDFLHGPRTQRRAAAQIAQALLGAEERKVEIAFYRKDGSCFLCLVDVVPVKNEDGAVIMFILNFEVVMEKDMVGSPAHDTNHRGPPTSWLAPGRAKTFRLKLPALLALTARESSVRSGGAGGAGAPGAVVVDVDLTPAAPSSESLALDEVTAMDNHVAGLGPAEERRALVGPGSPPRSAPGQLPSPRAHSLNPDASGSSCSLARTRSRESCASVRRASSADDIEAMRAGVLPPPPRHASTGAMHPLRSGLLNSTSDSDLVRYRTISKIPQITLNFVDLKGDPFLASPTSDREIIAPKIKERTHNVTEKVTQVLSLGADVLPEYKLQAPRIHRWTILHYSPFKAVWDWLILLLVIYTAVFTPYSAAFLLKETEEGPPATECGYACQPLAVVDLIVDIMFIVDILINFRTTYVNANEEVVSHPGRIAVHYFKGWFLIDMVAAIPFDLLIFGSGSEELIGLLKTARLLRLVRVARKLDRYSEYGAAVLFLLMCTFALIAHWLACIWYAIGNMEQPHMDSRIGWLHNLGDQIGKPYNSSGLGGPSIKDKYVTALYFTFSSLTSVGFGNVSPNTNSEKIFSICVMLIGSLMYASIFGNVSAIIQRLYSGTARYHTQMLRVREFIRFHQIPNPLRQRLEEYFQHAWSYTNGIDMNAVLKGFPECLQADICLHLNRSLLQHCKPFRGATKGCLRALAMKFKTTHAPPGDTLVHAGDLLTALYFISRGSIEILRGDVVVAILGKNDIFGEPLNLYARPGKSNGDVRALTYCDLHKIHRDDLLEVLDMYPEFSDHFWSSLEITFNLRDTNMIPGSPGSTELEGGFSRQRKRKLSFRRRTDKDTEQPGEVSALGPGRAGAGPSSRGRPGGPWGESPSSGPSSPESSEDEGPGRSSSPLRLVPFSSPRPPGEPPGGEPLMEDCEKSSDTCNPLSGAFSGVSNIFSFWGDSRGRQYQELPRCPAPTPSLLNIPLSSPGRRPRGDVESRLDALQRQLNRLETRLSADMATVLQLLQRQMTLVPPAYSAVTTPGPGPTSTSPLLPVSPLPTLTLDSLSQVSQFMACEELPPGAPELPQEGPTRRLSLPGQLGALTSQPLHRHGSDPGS

[12] = Inhibition of cytochrome P450; type: ADME
Outline: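 CYP inhibition assessed against 5 CYP isoforms; IC50 determined.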

[13] = Oral bioavailability in rat; type: ADME, organism-based; settings: in vivo; outline: as §1

Structure (SMILES): Cc1cccnc1-n1nc(C)c(-c2ccc(OC3CCN(C4CCC4)CC3)cc2)cc1=O
- half-life [1]: 66 min
- Vd [2]: 1.1 L/kg
- clearance [3]: 11 mL/min/kg
- Kp at 6 h [4]: 1
- Ki (Histamine H3 receptor [5]): 17 nM
- Cmax [6]: 505 ng/mL
- Tmax [7]: 2.3 h
- bioavailability [8]: 23%
- AUC [9]: 1860 ng·h/mL
- Ki (Histamine H3 receptor [10]): 6 nM
- IC50 [11]: > 30000 nM
- IC50 [12]: > 30 µM

Structure (SMILES): O=c1cc(-c2ccc(OC3CCN(C4CCC4)CC3)cc2)cn[nH]1
- Ki (Histamine H3 receptor [5]): 2 nM
- bioavailability [13]: 21%
- Ki (Histamine H3 receptor [10]): 2 nM
- IC50 [11]: 2000 nM
